# This is a sample that favours compounds with a hit; in the whole collection about 1.2% have one here.
# TRPML3 ag = human TRPML3 channel agonists, primary screen, cell-based, HEK293 TRPML3-YFP, Fluo-8 calcium fluorescence, 3 µM | 220,000 compounds, 0.29% hits | Mucolipin-3 (Homo sapiens), Q8TDD5 | AID 1448, 2008 | 100% = the carbachol control signal | activation, % at 3 µM;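 active means activation above its plate's cutoff, the mean activation of the plate's test wells plus 3 SD, cut at about 12% in these data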;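 further: 0% = DMSO only wells and 100% = carbachol wells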
# Target sequence (Q8TDD5 whole entry, looked up): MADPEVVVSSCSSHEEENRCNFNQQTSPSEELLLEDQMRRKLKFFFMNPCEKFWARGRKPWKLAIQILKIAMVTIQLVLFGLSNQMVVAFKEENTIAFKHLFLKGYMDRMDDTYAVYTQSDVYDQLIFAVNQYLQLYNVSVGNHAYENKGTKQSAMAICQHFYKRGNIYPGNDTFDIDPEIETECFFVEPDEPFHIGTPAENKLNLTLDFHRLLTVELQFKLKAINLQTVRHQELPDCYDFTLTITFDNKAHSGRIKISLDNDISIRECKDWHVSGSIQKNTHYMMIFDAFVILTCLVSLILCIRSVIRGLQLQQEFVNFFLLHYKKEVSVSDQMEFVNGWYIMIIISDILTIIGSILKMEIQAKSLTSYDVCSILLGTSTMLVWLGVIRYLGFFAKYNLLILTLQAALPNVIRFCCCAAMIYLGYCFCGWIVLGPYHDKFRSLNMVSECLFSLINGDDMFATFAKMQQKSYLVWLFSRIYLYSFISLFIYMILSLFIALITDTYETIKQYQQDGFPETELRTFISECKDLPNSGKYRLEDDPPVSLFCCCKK
#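 Material: TRPML3-YFP stable HEK293 cells | Dosing: One concentration, 3 µM nominal, 0.3% DMSO | Timing: 125 s total fluorescence read per well | Technique: Fluo-8 calcium dye fluorescence, ex 470-495, em 515-575 nm | Measure: Percent activation from peak-to-basal fluorescence ratio, scaled between DMSO and carbachol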
# CRFR2-BP ag = agonists of CRF-BP/CRF-R2 complex, primary screen, cell-based, HEK293, calcium dye fluorescence, uHTS; AID 588473, 2011; CRF-binding protein / CRF receptor 2 complex (human); 350,000 compounds, 0.46% hits; calcium dye fluorescence (FLIPR); percent of saturating CRF peptide response; activation, % at 13.2 µM;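 active means activation of at least 50%, plus an integration ratio under a set limit after plate pattern correction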;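 further: plate controls were neutral control wells without compound for no effect and CRF at EC100 for full effect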
# CRFR2-BP antag = antagonists of CRF-BP/CRF-R2 complex, primary screen, cell-based, HEK293, calcium dye fluorescence, uHTS; CRF-induced calcium fluorescence; inhibition, % at 11.8 µM; 350,000 compounds, 0.59% hits; AID 588475, 2011;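 active means inhibition of the ligand-induced calcium signal above about 50% at the single tested concentration, limit read from the data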
# TRPN1 ag = zebrafish TRPN1 channel agonists, primary screen, cell-based, HEK293, calcium fluorescence. HEK293 zebrafish TRPN1-YFP, Fluo-8 calcium fluorescence; 100% = response to 87 µM carbachol. activation, % at 3 µM. 220,000 compounds, 0.18% hits. AID 1424, 2008;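 active means activation above its plate's cutoff, the mean activation of test wells on that plate plus 3 SD, cut at about 19% in these data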;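 further: 0% = DMSO alone and 100% = 87 µM carbachol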
#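 Material – zebrafish TRPN1-YFP in HEK293 cells · Doses – 3 µM single point · Schedule – dye 1 h 37 °C plus 30 min RT · Signal – Fluo-8 calcium fluorescence, excitation 470-495 nm, emission 515-575 nm · Read-out – % activation versus carbachol response · Control set – carbachol high, DMSO low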
# * hit, by the source's call; . = not tested or not shown.
SMILES,TRPML3 ag,CRFR2-BP ag,CRFR2-BP antag,TRPN1 ag
Cc1ccc(C)c(S(=O)(=O)C(C#N)c2nc3ccccc3nc2N2CCOCC2)c1 (stereo not given),1,6,63*,1
Cc1cccc(NC(=O)C2=C(O)c3ccccc3N(C)S2(=O)=O)c1,1,24,-28,0
COc1cc(OC)c(OC)cc1/C=C1/Cc2ccccc2C1=O,.,51*,-23,.
O=c1oc(-c2ccco2)nc2sc3c(c12)CCCC3,2,1,52*,0
O=C(CSCc1ccc(Cl)cc1)Nc1cc([N+](=O)[O-])ccc1O,18*,43,48,25*
CC1CCCN(c2nc3c(c(=O)n(C)c(=O)n3C)n2CCSc2nc3ccccc3s2)C1 (stereo not given),-2,1,6,-3
COC(=O)c1sc(-c2ccc(Cl)cc2)cc1NC(=O)CSCC(=O)O,1,-4,26,1
Cc1ccc(C2C=C(c3ccccc3)Nc3nc(N4C(=O)CCC4=O)nn32)cc1 (stereo not given),0,81*,-1,0
Cc1ccc(C(=O)N(Cc2nnc(-c3ccccc3Cl)o2)C2CC2)o1,.,-2,-23,.
CN(C)c1ccc(/C=C2/C[N+](C)(C)C/C(=C/c3ccc(N(C)C)cc3)C2=O)cc1,.,41,-83,.
C/C(=N\NC(=O)CCc1ccccc1)C1C(=O)c2ccccc2C1=O,0,-2,4,1
Cc1ccccc1-n1ncc2c1CC(C)(C)CC2NC(=O)CN1CCCC1=O (stereo not given),.,0,-3,.
CCN(CC)C(=O)[C@H]1CC(CC(=O)NC/C=C(\C)CCC=C(C)C)C(=O)N2CCc3c([nH]c4ccccc34)[C@]12C (stereo not given in full),.,5,49,.
Nc1nonc1-n1nnc(C(=O)N/N=C/c2cc(Br)ccc2O)c1CNc1ccccc1,.,3,-2,.
CCOC(=O)c1c(C)[nH]c(C(=O)OCC(=O)N2CCc3ccccc32)c1C,1,0,-13,0
CCOC(=O)c1c(NC(=O)C2COc3ccccc3O2)sc(C(C)=O)c1C (stereo not given),1,2,8,-2
CC(=O)c1ccc(-c2cccs2)s1,0,1,64*,0
O=C(CCC(=O)N1CCOc2ccccc21)NC1CCCCCC1,.,0,74*,.
Cc1cccc(N2CCN(C(=O)c3nn(C)c4c3CS(=O)(=O)c3ccccc3-4)CC2C)c1 (stereo not given),.,0,1,.
CCCn1nc([N+](=O)[O-])c(C(C#N)c2nc3ccccc3o2)c(Cl)c1=O (stereo not given),0,3,74*,-1
O=C(Oc1ccc2c3c(c(=O)oc2c1)CCC3)c1ccccc1[N+](=O)[O-],1,.,.,0
COc1ccccc1NC(=O)C1CCN(c2ncnc3c2nc2n3CCCCC2)CC1,.,-3,-13,.
Cn1c(-c2ccc(-c3ccccc3)cc2)c[nH]c1=S,-1,0,108*,-2
COc1ccc(C(c2nnnn2Cc2ccccc2)N2CCN(c3ccccc3)CC2)cc1 (stereo not given),-1,-1,57*,-1
CCN(CC)C(=O)c1ccc(/C=C/c2c[nH]c3ccccc23)[n+](C)c1,1,54*,-15,3
SMILES,TRPML3 ag,CRFR2-BP ag,CRFR2-BP antag,TRPN1 ag
Cc1cc(C)cc(NC(=O)C2CCCN(c3nccc(C)n3)C2)c1 (stereo not given),-1,1,54*,-1
N/C(Cc1ccc([N+](=O)[O-])cc1)=N\OC(=O)c1ccc(Br)cc1,1,-2,62*,0
O=C(CCCCCN1C(=O)c2cccc([N+](=O)[O-])c2C1=O)Nc1ccccc1F,.,-2,7,.
N#C/C(=C\c1ccc(N2CCOCC2)o1)C(=O)Nc1ccc(O)cc1,4,125*,-117,10
Cc1nn(Cc2c(F)c(F)c(F)c(F)c2F)c(C)c1NC(=O)c1ccc(COc2ccc(F)cc2)o1,-1,1,24,-1
Cc1cc(N2CCC(C)CC2)c(F)cc1[N+](=O)[O-],0,-1,-7,1
CCCCOc1ccc2c(c1)/C(=C(\C(Cl)=C(Cl)Cl)[N+](=O)[O-])N2,1,0,68*,0
O=C(Nc1ccc(Oc2cccnc2)nc1)c1ccc(C(F)(F)F)cc1,4,4,55*,12
NC(=O)c1cc2ccc(O)cc2oc1=NCc1ccccc1,0,319*,-351,1
CCCCC(Sc1nc(C)c(Cc2ccccc2)c(=O)[nH]1)C(=O)O (stereo not given),.,-1,2,.
O=C(CNC(=O)C1CCCCC1)Nc1ccc(F)c(Cl)c1,-1,1,65*,-1
COc1ccc2c(COC(=O)CNS(=O)(=O)c3ccccc3)cc(=O)oc2c1,.,0,1,.
OCC[n+]1ccc(/C=C/c2c[nH]c3ccccc23)cc1,3,119*,-41,5
Cc1sc2ncnc(Sc3ccccc3C(=O)Nc3ccc(Br)cc3)c2c1C,0,-2,2,1
COc1ccc(-c2csc(NC(=O)c3ccccc3NS(=O)(=O)c3ccc(C)cc3)n2)cc1,6,10,58*,7
CC(C)CCN1CCC(CN2CCNC(=O)C2=O)CC1,.,2,4,.
O=C(O)CCCCCN1C(=O)/C(=C\c2ccc(-c3ccc(Cl)cc3)o2)SC1=S,1,114*,-82,1
COc1ccc(N(C(=O)c2ccco2)S(=O)(=O)c2ccccc2)cc1,-1,-1,13,-2
Cc1nn(Cc2ccc(Cl)cc2)c(C)c1NC(=O)c1ccc([N+](=O)[O-])cc1,-1,-1,56*,-1
C=CCn1cnc2c(c1=O)c1nc3ccccc3nc1n2/N=C/c1cc(OC)c(OC)c(OC)c1,1,3,-40,1
c1ccc(-n2c(-c3ccncc3)nnc2-c2ccco2)cc1,0,0,56*,0
COc1ccc(-c2ccnc(SCC(=O)N3CCN(c4ccccc4)CC3)n2)cc1,1,-6,61*,0
COc1ccc(C2CC(c3cccs3)=NN2C(=O)c2ccccc2)cc1OC (stereo not given),.,0,52*,.
CC(C)NS(=O)(=O)c1ccc(NC(=O)C(C)Oc2ccc(C(=O)c3ccccc3)cc2)cc1 (stereo not given),21*,162*,-115,50*
CCN(CC)C1Oc2cc3c(cc2C(c2cccc(OC)c2O)C1C)OCO3 (stereo not given),.,0,120*,.
SMILES,TRPML3 ag,CRFR2-BP ag,CRFR2-BP antag,TRPN1 ag
O=C(O)c1cccc(N2C(=O)c3cccc4c(Cl)ccc(c34)C2=O)c1,1,0,-11,1
Cc1ccc(C(=O)CC(=O)c2cc(Cl)ccc2O)cc1,0,68*,-82,-1
COCC1CCN(C(=O)c2cc(COc3cc(C)c(Cl)c(C)c3)on2)C1 (stereo not given),.,1,-5,.
CC(=O)C1=C(O)C(=O)N(c2cc(C(C)(C)C)on2)C1c1ccc(C(C)C)cc1 (stereo not given),1,64*,5,0
CCCCOC(=O)C1[C@H]2C(=O)N(c3ccccc3CC)C[C@]23C=C[C@H]1O3 (stereo not given in full),0,3,-3,0
Cc1ccccc1C(=O)NNC(=S)NC(=O)c1cccs1,.,99*,41,.
COc1ccc(C2C=C(c3ccccc3)Nc3nnnn32)cc1 (stereo not given),0,0,-21,0
COc1ccc(S(=O)(=O)N(CC(=O)NCC2CCCO2)Cc2ccccc2)cc1 (stereo not given),.,-1,0,.
